Folding enthalpy and Tm data for 37 sequences are collected here from the array DNA melting data of Ke et al. (doi:10.1101/2024.01.08.574731).

Data set [1] is described as follows: folding enthalpy; higher = less favourable; fluorescence melt of hairpins on a sequencing array, two-state fit. As to conditions: sodium 0.088 M. A digest of the protocol:
(§1)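 Cy3 fluorescence of library hairpins on a sequenced MiSeq flow cell, with annealed Cy3 and quencher oligos, was imaged in 50 mM Na-HEPES pH 8.0, 25 mM NaCl in 2.5 °C steps up to 60 °C. Signals were normalised to pre-quench Cy3 and to control variants. Melting temperature and folding enthalpy came from bootstrapped two-state fits, inverse-variance combined over four replicates. Fitted temperatures were raised by 9.35 °C to match UV melts.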

Data set [2] is described as follows: melting temperature; fluorescence melt of hairpins on a sequencing array, two-state fit, raised by 9.35 °C to match UV melts. Particulars: sodium 0.088 M. The procedure, abridged:
as §1

Take GTTGCAGGAAACTGCAGC (.(((((....))))).): in data set [1], the folding enthalpy was -17.4 kcal/mol. Moreover, in data set [2], the Tm came out at 51.5 °C.
GTGCCCGAAAGGGACAC ((((((....))).))): in data set [1], the folding enthalpy was -25.5 kcal/mol. The Tm in data set [2] was 58.7 °C.
For GTCGACGGAAACGTTGGC (.(.(((....))).).), the folding enthalpy in data set [1] is -24.6 kcal/mol. Moreover, in data set [2], the Tm is 46.2 °C.
On the same counts, the results for GATCTAATGTTAGATC ((((((....)))))) are -34.3 kcal/mol and 40.2 °C.
On the same counts, the results for GCATTGCGAAAGCCGTGC (((..((....))..))) are -22 kcal/mol and 41.2 °C.
On the same counts, the results for GGTAACGGAAACATTACC (((((.(....).))))) are -21.2 kcal/mol and 31.5 °C.
For GCTCTGCGAAAGCGGCGC ((.(.((....)).).)), in data set [1], the folding enthalpy is -17.2 kcal/mol. Besides, the Tm in data set [2] is 50.5 °C.
For GCTGACGAAAGTCGGAGC ((((((....)))..))), in that order: -16.5 kcal/mol and 45.7 °C.
For the sequence GCAGGGCGAAAGCACAGC ((.(.((....)).).)), the folding enthalpy in data set [1] is -20.6 kcal/mol. Besides, in data set [2], the Tm is 56.8 °C.
On the same counts, the results for GAGGAGGCGAAAGCCCTC (((..(((....)))))) are -14.1 kcal/mol and 44.1 °C.
On the same counts, the results for GCACTCGAAAGAGTTGC ((((((....))).))) are -22.3 kcal/mol and 51.4 °C.
For the sequence GTAAGGCGAAAGCCCTAC (((.(((....))).))), in data set [1], the folding enthalpy was -13.5 kcal/mol. The Tm in data set [2] was 36 °C.
On the same counts, the results for GCGGGGCGAAAGCCTAGC ((..(((....)))..)) are -19.2 kcal/mol and 64.2 °C.
For GCTTTCTCGAAAGAGAGC (((..(((....)))))), the folding enthalpy in data set [1] was -17.8 kcal/mol. Besides, the Tm in data set [2] was determined as 33 °C.
In the case of GCTTTCACGAAAGTGAGC (((..(((....)))))), the folding enthalpy in data set [1] was -11.2 kcal/mol. Also, the Tm in data set [2] was 33.8 °C.
Turning to GTCGCCGAAAGGCGAGAC ((((((....)))..))), in data set [1], the folding enthalpy is -7.32 kcal/mol. Further, the Tm in data set [2] came to 51.8 °C.
For GTCGACGAAAGTCCCGAC ((((((....)))..))), in that order: -16.1 kcal/mol and 34 °C.
Take GATCCCTTTAGGGATC ((((((....)))))): the folding enthalpy in data set [1] is -39.3 kcal/mol. Further, the Tm in data set [2] stood at 68.9 °C.
In the case of GATCTCGCGGAGATC ((((((...)))))), the folding enthalpy in data set [1] is -35.4 kcal/mol. Besides, the Tm in data set [2] turned out to be 54.9 °C.
On the same counts, the results for GATCGTCACTACGATC ((((((....)))))) are -46.1 kcal/mol and 55 °C.
As to GCCTCGCGAAAGCTAGGC ((((.((....)).)))), the folding enthalpy in data set [1] was -33 kcal/mol. In addition, the Tm in data set [2] came to 65.2 °C.
For GCGATGCGTCGC ((((....)))), in that order: -20.1 kcal/mol and 64.5 °C.
On the same counts, the results for GATCAGGAAGCTGATC ((((((....)))))) are -34.2 kcal/mol and 53.9 °C.
As for GGTATGTCGAAAGACACC (((..(((....)))))), the folding enthalpy in data set [1] is -12.1 kcal/mol. Besides, the Tm in data set [2] was 34.8 °C.
On the same counts, the results for GTAGGCCCGAAAGGGTAC (((..(((....)))))) are -11.1 kcal/mol and 32.9 °C.
For GATCTGTGCCCAGATC ((((((....)))))), in that order: -30.6 kcal/mol and 49 °C.
For GGGTGGGAAACCACCC ((((((....)))))), in that order: -29.6 kcal/mol and 68.2 °C.
In the case of GTACACGGAAACATGTAC (((((.(....).))))), the folding enthalpy in data set [1] is -28.3 kcal/mol. Moreover, in data set [2], the Tm was found to be 34.2 °C.
Take GATCCGTCGCGGATC ((((((...)))))): the folding enthalpy in data set [1] was -35.8 kcal/mol. In addition, the Tm in data set [2] turned out to be 59 °C.
Take GCCACTGGAAACAACGGC (((..((....))..))): the folding enthalpy in data set [1] is -17.3 kcal/mol. The Tm in data set [2] is 27.6 °C.
For GCAGACCGAAAGGTATGC (((.(((....))).))), in data set [1], the folding enthalpy was -39.5 kcal/mol. In addition, in data set [2], the Tm turned out to be 64.1 °C.
Regarding GGTTAACGAAAGTTGACC (((.(((....))).))), the folding enthalpy in data set [1] is -27.6 kcal/mol. Besides, the Tm in data set [2] was found to be 53.2 °C.
On the same counts, the results for GCTGCCGAAAGGCTCAGC ((((((....)))..))) are -15 kcal/mol and 44.4 °C.
On the same counts, the results for GCTATCGAAAGATTAAGC ((((((....)))..))) are -17.1 kcal/mol and 34.6 °C.
Consider GATCCGGTAGCGGATC ((((((....)))))), for which the folding enthalpy in data set [1] is -31.3 kcal/mol. Further, the Tm in data set [2] amounted to 64.2 °C.
Consider GATCTAAACTAGATC ((((((...)))))), for which the folding enthalpy in data set [1] is -23.9 kcal/mol. The Tm in data set [2] stood at 36.1 °C.
On the same counts, the results for CGCTGCCGGAAACGGGCG (((..(((....)))))) are -22.8 kcal/mol and 46.7 °C.
